Test [1] in a line: Antiproliferative activity against human SGC7901 cells at 10 uM after 72 hrs by MTS assay. Type of test: functional, SGC-7901. For orientation: Tetrazolium dyes change colour on reduction, which living cells bring about.
Test [2] in a line: Antiproliferative activity against human PM8910 cells at 10 uM after 72 hrs by MTS assay. Type of test: functional.
For the next test, the system named is U-251. Nature of the test: Antiproliferative activity against human U251 cells at 10 uM after 72 hrs by MTS assay. Type of test: functional. The method, boiled down:
(§1)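 Single-concentration screen. Cells at 4 × 10^4 cells/ml, seeded and incubated overnight, then given 10 µM compound in DMSO for 72 h (37 °C, 5% CO2), with DMSO-only controls. MTS added for 4 h and A490 read. Percent inhibition = (1 − OD490 treated/OD490 control) × 100, from triplicate experiments.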

Test [3] is described as follows: Antiproliferative activity against human H460 cells at 10 uM after 72 hrs by MTS assay. Type of test: functional, NCI-H460.
Test [4] in a line: Antiproliferative activity against human Bel7402 cells at 10 uM after 72 hrs by MTS assay. The format is functional, Bel-7402.
The test system of the next test is NCI-H1975. Nature of the test: Antiproliferative activity against human NCI-H1975 cells at 10 uM after 72 hrs by MTS assay. The format is functional. A digest of the protocol: as §1
The subject of the next test is A549. As to the kind of experiment: Antiproliferative activity against human A549 cells at 10 uM after 72 hrs by MTS assay. The format is functional.
Test [5] is described as follows: Antiproliferative activity against human SKBR3 cells at 10 uM after 72 hrs by MTS assay. Type of test: functional, SK-BR-3. A digest of the protocol:
as §1

The nature of test [6]: Antiproliferative activity against human HCC827 cells at 10 uM after 72 hrs by MTS assay. Type of test: functional.

On to `O=C1Nc2ncccc2/C1=C/c1ccc(N2CCN(C(=O)c3ccccc3)CC2)cc1`, for which the Activity came out at 15.99% in test [1]; 13.74% in test [2]; 3.44% in the test with U-251; 17.24% in test [3]; 17.58% in test [4]; 35.62% in the test on NCI-H1975. For the same compound, the Activity stood at 10.59% in the test on A549, 9.07% in test [5] and 21.77% in test [6].
As to `O=C1Nc2ncccc2/C1=C/c1ccc(N2CCN(C(=O)CCCl)CC2)cc1`, the Activity is listed as 5.55% in [1]; 14.97% in [2]; -2.81% with U-251; 7.98% in test [3]; 12.01% in test [4]; 17.66% with NCI-H1975. For the same compound, the figures for the Activity (in the test with A549; in test [5]; in test [6]) were 5.2%, 10.56% and 13.18%, respectively.
With `O=C1Nc2ncccc2/C1=C/c1ccccc1C(F)(F)F`, the Activity in test [1] is 13.97%; in test [2], 29.66%; in the test with U-251, -5.87%; in test [3] it was 16.53%; in test [4], 7.05%; in the test on NCI-H1975, 31.12%. Also, the Activity in the test on A549 worked out at 11.09%; in [5], 5.96%; in [6], 1.3%.
As to `O=CN1CCN(c2ccc(/C=C3\C(=O)Nc4ncccc43)cc2)CC1`, the Activity in test [1] was 9.66%; in test [2] it was 10.13%; in the test on U-251 it was -12.2%; in test [3], 13.68%; in test [4], 15.45%; with NCI-H1975, 23.51%. Besides, the figures for the Activity (with A549; in test [5]; in test [6]) were 0.14%, 7.8% and 14.61%, respectively.
In the case of `O=CN1CCN(c2ccc(/C=C3\C(=O)Nc4ccccc43)cc2)CC1`, the Activity in test [1] came out at 16.5%; in test [2], 27.47%; with U-251 it was 2.24%; in test [3], 32.06%; in test [4], 25.97%; in the test on NCI-H1975 it was 27.15%. The Activity in the test with A549 is listed as 25.54%; in test [5], 7.42%; in [6] it was 26.61%.
In the case of `O=C1Nc2ccc(Cl)cc2/C1=N/NC(=O)c1ccco1`, the Activity was found to be 10.02% in test [1]; 15.69% in test [2]; 12.52% in the test with U-251; 17.15% in test [3]; 12.57% in test [4]; 27.45% with NCI-H1975. Further, the Activity in the test on A549 was 11.52%; in [5], 23.68%; in test [6] it was 7.22%.
Take `O=C1Nc2ncccc2/C1=C/c1ccc(N2CCOCC2)cc1`: the Activity in test [1] is listed as 21.38%; in [2], -1.48%; in the test on U-251 it was -3.95%; in [3] it was 32.46%; in test [4], 9.16%; in the test on NCI-H1975 it was 9.21%. In addition, the Activity was determined as 12.18% with A549, 2.52% in [5] and 10.19% in [6].
As for `O=C1Nc2ccc(Cl)cc2/C1=N/c1ccc2nc(S)[nH]c2c1`, the Activity is on record as 4.79% in test [1]; 10.36% in [2]; -4.89% with U-251; 5.31% in test [3]; 10.23% in test [4]; 26.56% with NCI-H1975. In addition, the Activity in the test on A549 is reported as 11.87%; in test [5], 8.27%; in [6] it was 19.19%.
Consider `CCOC(=O)c1ccc(/N=C2\C(=O)Nc3ccc(Cl)cc32)c(N2CCOCC2)n1`, for which the Activity was found to be 2.89% in [1]; 21.97% in test [2]; 7.69% in the test on U-251; 14.19% in test [3]; 8.58% in test [4]; 34.78% with NCI-H1975. Moreover, the Activity came to 24.53% in the test on A549, 14.58% in test [5] and 18.58% in [6].
Regarding `O=C1Nc2ncccc2/C1=C/c1c[nH]c2ccc(Br)cc12`, the Activity in [1] is recorded as 32.51%; in test [2], 40.59%; in the test with U-251, 5.06%; in test [3], 39.48%; in [4] it was 42.22%; with NCI-H1975, 71.46%. Further, the Activity was 29.66% with A549, 27.26% in [5] and 39.64% in test [6].

The values are drawn from ChEMBL document CHEMBL3352626, “Synthesis and biological evaluation of novel oxindole-based RTK inhibitors as anti-cancer agents” (Bioorg Med Chem, 2014).
